Data set [1] has as its target T1, Tumour suppressor p53/oncoprotein Mdm2 (Homo sapiens, UniProt Q00987). It counts as protein assay.
The target in data set [2] is T1, Tumour suppressor p53/oncoprotein Mdm2. The data set is classed as protein assay. This is another data set of the same source.
For data set [3], the system named is SJSA-1. The data set can be described thus: cells. The following applies: Homo sapiens, SJSA-1, 72 h.
The target of data set [4] is T2, PXR (NR1I2) (Homo sapiens, UniProt O75469).
T2 sequence (O75469 whole entry): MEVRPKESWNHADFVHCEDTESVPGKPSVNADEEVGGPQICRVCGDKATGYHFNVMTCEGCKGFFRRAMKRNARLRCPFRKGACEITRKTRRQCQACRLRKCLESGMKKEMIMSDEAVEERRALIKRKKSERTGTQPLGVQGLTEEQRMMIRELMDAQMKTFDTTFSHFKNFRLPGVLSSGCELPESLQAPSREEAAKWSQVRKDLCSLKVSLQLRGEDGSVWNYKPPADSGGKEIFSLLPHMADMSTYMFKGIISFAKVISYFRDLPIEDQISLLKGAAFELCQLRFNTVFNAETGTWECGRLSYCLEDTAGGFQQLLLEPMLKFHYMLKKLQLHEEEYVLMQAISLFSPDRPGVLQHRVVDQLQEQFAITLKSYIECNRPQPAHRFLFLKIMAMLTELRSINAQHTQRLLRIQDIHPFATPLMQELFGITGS
The data set can be described thus: Activation of human PXR at 2 uM relative to control. The following applies: read-out: Activity.

For data set [5], the target named is T3, CYP3A4 (Homo sapiens, UniProt P08684). Description: Time dependent inhibition of human CYP3A4 assessed as residual activity at 10 uM after 15 mins relative to control. The following applies: read-out: Activity. The data set is classed as ADME.
T3 sequence (P08684 whole entry): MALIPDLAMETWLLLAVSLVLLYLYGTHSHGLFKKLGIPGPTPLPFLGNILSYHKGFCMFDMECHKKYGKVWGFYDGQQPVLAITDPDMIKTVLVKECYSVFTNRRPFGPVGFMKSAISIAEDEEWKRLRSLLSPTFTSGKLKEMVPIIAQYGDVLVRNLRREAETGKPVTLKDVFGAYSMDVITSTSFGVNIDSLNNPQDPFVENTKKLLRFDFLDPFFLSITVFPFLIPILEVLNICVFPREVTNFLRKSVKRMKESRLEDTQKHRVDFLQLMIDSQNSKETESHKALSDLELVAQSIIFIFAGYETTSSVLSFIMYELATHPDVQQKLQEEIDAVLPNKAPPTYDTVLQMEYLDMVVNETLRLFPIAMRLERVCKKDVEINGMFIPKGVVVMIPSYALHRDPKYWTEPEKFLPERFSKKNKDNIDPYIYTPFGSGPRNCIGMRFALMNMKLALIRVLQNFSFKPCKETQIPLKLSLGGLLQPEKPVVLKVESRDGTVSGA
Data set [6] concerns the target T3, CYP3A4. The data set can be described thus: Inhibition of human CYP3A4 at 3 uM. The data set is classed as ADME.
Data set [7] relates to Mus musculus. The data set can be described thus: Activity at p53 in human SJSA1 cells xenografted mouse assessed as induction of p21 mRNA expression at 150 mg/kg, qd for 4 days by RT-PCR analysis. More on the design: dose 150 mg/kg. The following applies: SJSA-1. The data set is classed as functional, organism-based. In short, it runs like this: (§1)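 Female athymic nude mice carrying subcutaneous SJSA-1 tumours (5 × 10^6 cells implanted; dosing at ∼175 mm3). Oral dosing q.d. for 4 days. Tumours were snap-frozen and p21 mRNA measured by quantitative RT-PCR. Reported as mean fold induction over vehicle tumours, with SEM.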
(A xenograft is tissue or cells of one species grown in another, often human tumour cells in immunodeficient mice.)

Data set [8] has as its system SJSA-1. The data set can be described thus: animal or person. The following applies: Mus musculus, SJSA-1, po, 336 h.
Data set [9] is described as follows: Volume of distribution in cynomolgus monkey. The data set is classed as ADME, organism-based, Macaca fascicularis. The following applies: in vivo.
Data set [10] relates to Mus musculus. The data set can be described thus: Activity at p53 in human SJSA1 cells xenografted po dosed mouse assessed as induction of p21 mRNA expression administered qd for 4 days by RT-PCR analysis relative to control. It counts as functional, organism-based. The following applies: SJSA-1. In short, it runs like this:
as §1

Data set [11] concerns SJSA-1. The data set can be described thus: Antitumor activity against human SJSA1 cells xenografted in po dosed mouse assessed as tumor growth inhibition administered bid measured twice per weak. It counts as functional, organism-based. The method in brief: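 Female athymic nude mice implanted subcutaneously with 5 × 10^6 SJSA-1 cells. Vehicle or compound at 25, 50, 75 or 100 mg/kg b.i.d. by oral gavage, starting on day 10 at ∼200 mm3 tumours (n = 10/group). Tumour size and body weight measured twice weekly; mean tumour volume ± SEM.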

Data set [12] concerns SJSA-1. The data set can be described thus: Antitumor activity against human SJSA1 cells xenografted in athymic nude mouse assessed as tumor growth regression at 150 mg/kg, po qd for 14 days. The data set is classed as functional, organism-based. More on the design: dose 150 mg/kg.
Data set [13] in a line: Volume of distribution at steady state in rat. The following applies: in vivo, read-out: Vdss. It counts as ADME, organism-based.
The nature of data set [14]: Volume of distribution at steady state in mouse. The data set is classed as ADME, organism-based. The following applies: in vivo, read-out: Vdss.
In data set [15] the test system is HCT-116. Description: Induction of p21 mRNA expression in p53 deficient human HCT116 cells after 7 hrs by RT-PCR analysis. It counts as functional, cell-based. The method in brief:
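HCT116 p53−/− cells exposed to compound for 7 h. Total RNA extracted and p21 mRNA quantified by quantitative RT-PCR.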

Data set [16] deals with SJSA-1. Description: Antitumor activity against human SJSA1 cells xenografted in po dosed athymic nude mouse assessed as tumor growth inhibition administered qd after 14 days.
In data set [17] the test system is SJSA-1. The data set can be described thus: animal or person. The following applies: Mus musculus, SJSA-1, po, 336 h, read-out: TGI.
A short description of data set [18]: Oral bioavailability in rat. The data set is classed as ADME, organism-based. The following applies: in vivo.
Data set [19] is described as follows: Plasma clearance in rat. It counts as ADME, organism-based.
Data set [20] is described as follows: Oral bioavailability in mouse. The data set is classed as ADME, organism-based. The following applies: in vivo.
Data set [21] can be described thus: Intrinsic clearance in human hepatocytes assessed per million cells. It counts as ADME, cell-based, Hepatocyte. The following applies: read-out: CLH.
Data set [22] relates to Mus musculus. Description: Activity at p53 in human SJSA1 cells xenografted po dosed mouse assessed as induction of p21 mRNA expression administered once measured after 6 hrs by RT-PCR analysis. The following applies: SJSA-1.
Data set [23] can be described thus: Plasma clearance in mouse. It counts as ADME, organism-based.

From ChEMBL document CHEMBL2176930, “Structure-based design of novel inhibitors of the MDM2-p53 interaction” (J Med Chem, 2012) come the findings set out here.

Active and inactive are the calls of the source. The calls are words filed in the database; no cut-off is given here.

T1 sequence (P04637 whole entry): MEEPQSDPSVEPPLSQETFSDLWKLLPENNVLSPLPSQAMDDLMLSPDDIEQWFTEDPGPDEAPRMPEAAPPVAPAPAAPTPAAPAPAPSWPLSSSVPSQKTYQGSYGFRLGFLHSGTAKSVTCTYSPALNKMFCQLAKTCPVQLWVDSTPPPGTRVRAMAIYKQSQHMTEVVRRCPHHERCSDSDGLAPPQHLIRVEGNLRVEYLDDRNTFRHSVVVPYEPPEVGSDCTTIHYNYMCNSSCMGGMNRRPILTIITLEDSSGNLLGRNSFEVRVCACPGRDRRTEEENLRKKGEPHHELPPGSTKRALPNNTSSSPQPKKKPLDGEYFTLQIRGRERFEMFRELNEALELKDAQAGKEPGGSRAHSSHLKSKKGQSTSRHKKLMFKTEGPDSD
T1 sequence (Q00987 whole entry): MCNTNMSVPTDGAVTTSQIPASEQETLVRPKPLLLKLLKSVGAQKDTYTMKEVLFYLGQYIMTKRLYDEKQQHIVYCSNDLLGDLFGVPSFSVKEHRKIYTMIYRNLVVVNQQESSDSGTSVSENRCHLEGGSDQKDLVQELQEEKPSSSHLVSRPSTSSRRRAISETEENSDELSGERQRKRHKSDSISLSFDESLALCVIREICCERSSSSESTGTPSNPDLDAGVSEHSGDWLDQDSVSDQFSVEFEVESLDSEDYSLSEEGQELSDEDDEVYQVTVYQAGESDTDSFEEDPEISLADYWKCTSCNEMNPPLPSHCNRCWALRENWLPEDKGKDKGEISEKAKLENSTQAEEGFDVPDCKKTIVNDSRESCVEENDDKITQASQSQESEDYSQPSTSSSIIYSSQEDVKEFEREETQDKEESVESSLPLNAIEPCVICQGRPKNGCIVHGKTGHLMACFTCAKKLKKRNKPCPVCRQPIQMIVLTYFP

By IC50 is commonly meant the point on the concentration scale where inhibition reaches its midpoint. In the case of `O=C(O)CC[C@H]1C[C@H](c2cccc(Cl)c2)[C@@H](c2ccc(Cl)cc2)N(CC2CC2)C1=O`, the IC50 in data set [1] came to 6630 nM; in data set [2] it was 570 nM.

In the case of `CC[C@@H](C(=O)OC(C)(C)C)N1C(=O)[C@@H](Cc2nnn[nH]2)C[C@H](c2cccc(Cl)c2)[C@H]1c1ccc(Cl)cc1`, the IC50 turned out to be 20.3 nM in data set [1], 1.8 nM in data set [2] and 312 nM in data set [3].

As for `CCCN1C(=O)CC[C@H](c2cccc(Cl)c2)[C@H]1c1ccc(Cl)cc1` (racemic), the IC50 is above 30000 nM in data set [1] and 1900 nM in data set [2].

The molecule `O=C1CC[C@H](c2cccc(Cl)c2)[C@@H](c2ccc(Cl)cc2)N1CC1CC1` (racemic) yielded an IC50 in data set [2] of 1500 nM.

Turning to `O=C1CC[C@H](c2cccc(Cl)c2)[C@@H](c2ccc(Cl)cc2)N1CC1CC1`, the IC50 is above 30000 nM in [1] and 820 nM in data set [2].

Turning to `CCC[C@@H](C(=O)OCC)N1C(=O)CC[C@H](c2cccc(Cl)c2)[C@H]1c1ccc(Cl)cc1` (racemic), the half-inhibitory concentration (IC50) in data set [1] was above 30000 nM; in data set [2], 1400 nM.

Regarding `CCOC(=O)[C@H](C)N1C(=O)CC[C@H](c2cccc(Cl)c2)[C@H]1c1ccc(Cl)cc1` (racemic), the IC50 in data set [1] was above 30000 nM; in data set [2], 1700 nM.

A word on the inhibition: it is the percentage by which the read-out fell short of the control. Take `CC[C@@H](C(=O)OC(C)(C)C)N1C(=O)[C@@](C)(Cc2nnn[nH]2)C[C@H](c2cccc(Cl)c2)[C@H]1c1ccc(Cl)cc1`: the IC50 was 9 nM in [1], 0.9 nM in data set [2] and 170 nM in data set [3]. The activity at 2 µM in data set [4] was found to be 65%. Also, in data set [5], the activity at 0.25 h, 10 µM was 30%. Besides, the inhibition at 3 µM in data set [6] worked out at 80%.

One may read the ED50 as the dose at which the effect has come halfway, by size or by number of responders. In the case of `CC[C@@H]([C@H](C)O)N1C(=O)[C@@](C)(CC(=O)O)C[C@H](c2cccc(Cl)c2)[C@H]1c1ccc(Cl)cc1`, the Activity entry in data set [7], in [10] and in data set [11] was “Dose-dependent effect” in each case. Also, the ED50 in [8] was determined as 78 mg/kg. For the same molecule, the Vd in data set [9] stood at 6.2 L/kg; in data set [13], 12 L/kg; in data set [14] it was 5.2 L/kg. Further, in data set [12], the Activity result is “Active”.

For orientation: bioavailability means dose-corrected exposure relative to a reference, in per cent. The term clearance denotes the volume of plasma or blood freed of the substance per unit of time. In data set [8], `CC[C@@H](C(=O)OC(C)(C)C)N1C(=O)[C@@](C)(CC(=O)O)C[C@H](c2cccc(Cl)c2)[C@H]1c1ccc(Cl)cc1` yielded an ED50 of 118 mg/kg. Moreover, the Activity result in [15] was “inactive”. For the same molecule, the TGI entry in data set [16] was “Dose-dependent effect”. In addition, the activity at 2 µM in data set [4] stood at 27%. Besides, the activity at 0.25 h, 10 µM in [5] came to 77%. For the same molecule, in data set [17], the inhibition in vivo at 200 mg/kg was determined as 91%. For the same molecule, the bioavailability was 77% in [18] and 36% in data set [20]. For the same molecule, the inhibition at 3 µM in [6] was 40%. For the same molecule, the clearance in data set [19] was 45 mL/min/kg; in data set [23], 25 mL/min/kg. The hepatocyte CLint in data set [21] came out at 26 µL/min/1e6 cells. Besides, in [22], the Activity entry is “Dose-dependent effect”. Also, the Vd worked out at 1.5 L/kg in [13] and 1.3 L/kg in data set [14].

With `N#CC[C@H]1C[C@H](c2cccc(Cl)c2)[C@@H](c2ccc(Cl)cc2)N(CC2CC2)C1=O`, the IC50 in [1] is above 30000 nM; in data set [2] it was 2340 nM.

As for `O=C1CC[C@H](c2cccc(Cl)c2)[C@@H](c2ccc(Cl)cc2)N1Cc1ccccc1` (racemic), the IC50 is above 30000 nM in data set [1] and 5400 nM in [2].

For the molecule `C=CC[C@H]1C[C@H](c2cccc(Cl)c2)[C@@H](c2ccc(Cl)cc2)N(CC2CC2)C1=O`, the IC50 is above 30000 nM in [1] and 6500 nM in data set [2].

As for `CCC(CC)N1C(=O)[C@@](C)(CC(=O)O)C[C@H](c2cccc(Cl)c2)[C@H]1c1ccc(Cl)cc1`, in data set [3], the concentration for half-maximal inhibition (IC50) was found to be 540 nM.

`CCOC(=O)[C@@H](CC)N1C(=O)CC[C@H](c2cccc(Cl)c2)[C@H]1c1ccc(Cl)cc1` (racemic): the IC50 in [1] was above 30000 nM; in data set [2], 3500 nM.

Turning to `O=C(O)CC[C@@H]1C[C@H](c2cccc(Cl)c2)[C@@H](c2ccc(Cl)cc2)N(CC2CC2)C1=O`, the IC50 came to 6640 nM in data set [1] and 340 nM in [2].

On to `CCOC(=O)[C@H](CC)N1C(=O)CC[C@H](c2cccc(Cl)c2)[C@H]1c1ccc(Cl)cc1` (racemic), for which the IC50 in data set [1] amounted to 18700 nM; in [2] it was 940 nM.

Take `COC(=O)CN1C(=O)CC[C@H](c2cccc(Cl)c2)[C@H]1c1ccc(Cl)cc1` (racemic): the IC50 in data set [1] was above 30000 nM; in data set [2] it was 5500 nM.

With `CC(C)CN1C(=O)CC[C@H](c2cccc(Cl)c2)[C@H]1c1ccc(Cl)cc1` (racemic), the half-maximal inhibitory concentration (IC50) is above 30000 nM in data set [1] and 2300 nM in data set [2].

Regarding `O=C1CC[C@H](c2cccc(Cl)c2)[C@@H](c2ccc(Cl)cc2)N1` (racemic), the IC50 in [1] is above 30000 nM; in data set [2], 10000 nM.

Consider `O=C1CC[C@@H](c2cccc(Cl)c2)[C@H](c2ccc(Cl)cc2)N1CC1CC1`, for which the IC50 in [1] and in [2] was above 30000 nM each time.

As to `CCCCN1C(=O)CC[C@H](c2cccc(Cl)c2)[C@H]1c1ccc(Cl)cc1` (racemic), the IC50 in [1] was above 30000 nM; in data set [2] it was 2700 nM.
